In the library only some 1.7% were active in any assay of this set; here they are far more common.
CAL PDZ FP-1: human CAL PDZ-peptide interaction inhibition. Q9HD26. purified CAL PDZ, TMR-peptide fluorescence polarization, 1 h. inhibition, % at 20 µM. 330,000 tested, 0.02% active;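 active = highest replicate inhibition of at least 40%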;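 note: plate controls were DMSO neutral control wells for no effect and unlabeled competitor peptide control wells for full effect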
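System: tagged CAL PDZ domain. Schedule: 1 h room-temperature incubation prior to read. Signal: fluorescence polarization (mP). Measure: percent inhibition from loss of millipolarization.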
APOBEC3G inh: inhibitors of human APOBEC3G DNA deaminase; 330,000 tested, 0.28% active; recombinant A3G, ssDNA deamination FAM/TAMRA fluorescence; inhibition, % at 20 µM;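 active = inhibition of at least 40% at 20 µM, with no more than 30% in the related APOBEC3A deaminase screen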;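 note: plate controls were DMSO wells with A3G for no effect and wells lacking A3G enzyme for full effect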
Target sequence (Q9HC16 whole entry, looked up): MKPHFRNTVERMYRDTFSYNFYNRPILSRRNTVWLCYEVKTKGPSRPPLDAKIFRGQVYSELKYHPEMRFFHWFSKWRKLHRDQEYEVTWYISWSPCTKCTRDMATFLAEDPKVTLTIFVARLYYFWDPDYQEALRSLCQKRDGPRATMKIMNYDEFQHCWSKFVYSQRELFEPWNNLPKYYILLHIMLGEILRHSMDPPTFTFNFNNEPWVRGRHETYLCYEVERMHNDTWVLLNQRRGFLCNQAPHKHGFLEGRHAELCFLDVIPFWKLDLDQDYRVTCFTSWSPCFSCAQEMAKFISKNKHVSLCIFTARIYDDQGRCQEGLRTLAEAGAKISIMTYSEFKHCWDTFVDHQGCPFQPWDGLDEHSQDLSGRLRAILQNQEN
APOBEC3A inh: blocks human APOBEC3A ssDNA deamination; P31941; recombinant A3A, FAM/TAMRA ssDNA deamination fluorescence; inhibition, % at 20 µM; 330,000 tested, 0.41% active; AID 493011;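 active = at least 40% inhibition at 20 µM here, with at most 30% in a related deaminase screen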;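 note: plate controls were A3A with DMSO for no effect and wells lacking A3A enzyme for full effect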
Target sequence (P31941 whole entry, looked up): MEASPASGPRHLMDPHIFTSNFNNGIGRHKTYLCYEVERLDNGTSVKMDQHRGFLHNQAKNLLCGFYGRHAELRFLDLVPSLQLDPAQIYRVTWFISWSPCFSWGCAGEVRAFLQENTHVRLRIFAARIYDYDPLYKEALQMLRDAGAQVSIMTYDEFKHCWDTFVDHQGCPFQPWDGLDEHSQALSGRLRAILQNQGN
LANA DNA inh: KSHV C-LANA DNA binding inhibition. MBP-C-LANA/FAM-LBS DNA binding, fluorescence polarization. inhibition, % at 9 µM. 340,000 tested, 0.078% active;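 active = highest replicate inhibition at or above 60% at 9 µM, even if other replicates fall short; inactive = all replicates below 60% inhibition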;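 note: 0% = neutral control wells and 100% = 4 µM acridine orange control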
CAL PDZ FP-2: blocks peptide binding to the human CAL PDZ domain; Q9HD26; purified CAL PDZ, TMR-peptide fluorescence polarization, 1 h; inhibition, % at 24.9 µM; 300,000 tested, 0.92% active;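 active = mean inhibition of at least 30% with at least half of replicates also reaching 30%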;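 note: 0% = DMSO neutral control and 100% = excess unlabeled competitor peptide PRC23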
Keap1 Nrf2 FP: inhibitors of human Keap1-Nrf2 protein-protein interaction. Q14145. Keap1 Kelch-Nrf2 peptide fluorescence polarization, 1536-well. inhibition, % at 9.4 µM. 340,000 tested, 0.15% active; in the data active = inhibition above about 12%;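 note: human Keap1 Kelch domain with fluorescein labeled Nrf2 9mer peptide probe; 0% = neutral control wells and 100% = peptide positive control; higher means more block of Keap1 binding to Nrf2 peptide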
Active calls of the source: *; nt = no result shown; + = active, no number.

SMILES	CAL PDZ FP-1	APOBEC3G inh	APOBEC3A inh	LANA DNA inh	CAL PDZ FP-2	Keap1 Nrf2 FP
COc1ccc(CCNS(=O)(=O)c2ccc(-n3cnnn3)cc2)cc1OC	-0.9	-9.0	-3.9	1.3	+	-3.0
CCOC(=O)C1=NOC(CNC(=O)c2c(-c3ccccc3Cl)noc2C)C1 (centres undefined)	0.1	-7.3	-1.4	-5.9	-6.6	-3.4
O=C1C(SCCO)=C(SCCO)C(=O)c2ccccc21	11.3	73.3*	-7.5	1.5	-6.8	1.9
COc1ccc(CNC(=O)CN2C(=O)NC(C)(c3cccc4ccccc34)C2=O)cc1OC (centres undefined)	-1.5	-5.8	0.7	-0.9	41.3*	0.1
COC(=O)c1ccccc1NC(=O)CCCn1nc([N+](=O)[O-])c(Br)c1C	-0.1	-1.6	-2.0	1.4	-5.9	5.0
CC(C)(C)c1cc(C(=O)NNc2cccc(Cl)c2)n(Cc2ccccc2)n1	-0.5	-6.6	-2.0	-2.6	65.9*	-1.3
COC(=O)/C(=C/Nc1ccc(O)cc1)[N+](=O)[O-]	0.4	-3.3	-2.8	-3.0	65.6*	5.1
COC(=O)c1cc(-c2ccc(OC)c(OC)c2)c2c(=O)[nH]c(=O)n(C)c2n1	-2.3	-6.8	2.4	0.2	-0.8	1.5
Cc1ccc(S(=O)(=O)N2CCCCC2)cc1C(=O)N1C(C)CCCC1C (centres undefined)	-0.3	-7.2	-0.9	-2.1	-4.6	0.2
Cc1cccc(C)c1NC(=O)CN(C)CC(=O)N1CC(=O)Nc2ccccc21	0.2	12.9	13.5	-1.5	nt	-0.4
Cc1cc(C)nc(NC(=S)Nc2cccc(F)c2)c1	0.0	3.6	0.7	0.4	65.0*	-2.0
COc1cccc(NC(=S)Nc2cc(C)cc(C)n2)c1	-0.4	0.3	3.6	0.5	-0.4	-5.8
COc1ccccc1C(=O)NNS(=O)(=O)c1ccc(F)cc1	0.4	-1.2	-7.4	1.1	-5.4	2.3
Nc1cc(C(=O)c2ccccc2)ccc1[N+](=O)[O-]	-1.6	-3.2	-1.6	-0.2	37.2*	2.3
CC1C(=O)N2CCCc3cc(NC(=O)c4ccccc4C(F)(F)F)cc1c32 (centres undefined)	-0.1	-4.6	-3.2	-1.3	-7.1	-3.0
CC(=O)c1cccc(NC(=O)Cn2cnc(S(=O)(=O)N3CCCCC3)c2)c1	-1.2	-8.6	-5.5	-0.3	-8.2	-0.9
O=C(NC1CCCCC1)C(=S)NCCc1ccccc1	-1.7	35.9	-0.6	-0.8	42.9*	-0.6
Cc1ccc2nc(N3CCN(Cc4nnnn4C4CCCC4)CC3)c(C#N)cc2c1	-2.0	-8.2	-3.2	4.0	55.2*	5.0
CCOC(=O)CC(NS(=O)(=O)c1ccc2[nH]c(=O)sc2c1)c1ccc(C)cc1 (centres undefined)	0.0	-1.1	2.4	1.6	-3.3	1.9
CCOc1ccc(CNC(=O)CCSCc2ccccc2F)cc1OC	-1.8	-3.3	1.2	0.6	-3.9	-5.3
CCCC(C)C(=O)OCC(=O)Nc1ccc(Br)cc1 (centres undefined)	nt	3.7	28.1	nt	nt	nt
CN(C(=O)COC(=O)c1ccc2c(c1)OCO2)C1CCCCC1	-1.3	-4.1	-1.9	0.8	nt	-9.4
CC(=O)OCC(=O)C1(O)CCC2C3CC(F)C4=CC(=O)CCC4(C)C3C(=O)CC21C (centres undefined)	0.4	nt	nt	-0.1	129.7*	1.8
COc1ccccc1OCCNC(=O)C1CC(=O)N(Cc2ccc(C)cc2)C1 (centres undefined)	-1.5	1.5	10.1	-0.1	-4.1	-2.6
COc1ccc(OC)c2sc(N3CCc4ccccc4C3)nc12	-1.2	-1.3	3.3	-1.6	32.8*	1.6
SMILES	CAL PDZ FP-1	APOBEC3G inh	APOBEC3A inh	LANA DNA inh	CAL PDZ FP-2	Keap1 Nrf2 FP
C=CCC(C#Cc1ccccc1)[N+](C)(C)CC=C (centres undefined)	1.2	-4.6	-2.3	-3.5	nt	-2.0
CCOc1cccc(N2CCN(CCNC(=O)Nc3ccc(C)cc3)CC2)c1C	0.2	-4.3	-2.8	0.8	37.1*	-1.0
Cc1ccc(NC(=O)c2c(-c3ccccc3)noc2C)nc1	-0.6	-7.7	0.6	0.6	+	-4.0
COc1ccc(Cl)cc1N(CC(=O)N1CCCC1)S(C)(=O)=O	-0.7	-7.0	-5.8	1.7	16.1	0.4
CCN(C(=O)CN1C(=O)S/C(=C\c2ccccc2OC)C1=O)C1CCS(=O)(=O)C1 (centres undefined)	-4.0	-3.5	-2.1	0.5	-2.3	3.0
Cc1ccc(C(=O)NC(=S)Nc2ccc(NC(=O)c3cccs3)cc2)cc1[N+](=O)[O-]	0.5	1.8	-1.2	0.8	0.6	3.4
O=C(C1CCCO1)N1CCN(C(=S)Nc2cccc(F)c2)CC1 (centres undefined)	0.2	-2.8	-2.2	-0.2	1.2	5.4
CCCNC(=O)c1cc(-c2ccc(Br)cc2)on1	-1.7	-3.1	-0.8	0.2	32.6*	-3.5
COc1ccc(O)c(C(=O)c2cc(C#N)c(=O)n(-c3ccc(Cl)cc3)c2)c1	-0.4	-31.4	-13.0	3.3	39.4*	-0.9
COC(=O)c1c(N2C(=O)[C@H]3[C@@H](C2=O)[C@]2(C(=O)Nc4c(C)cc(C)cc42)N2CCC[C@@H]32)sc(C)c1C	0.2	6.1	3.4	-1.5	65.5*	-5.4
COc1cc(C(=O)N2CCN(S(=O)(=O)c3cccc(F)c3)CC2)ccc1OCC(=O)N1CCOCC1	-1.2	6.9	-2.5	-0.5	-0.5	4.8
COc1ccc(NC(=O)CNC(=O)C2CCCCC2)cc1	0.8	-9.7	-5.7	-1.5	52.6*	-2.9
Fc1ccc(-n2c(-c3ccc4ccccc4n3)n[nH]c2=S)cc1Cl	nt	-5.7	-13.0	1.1	71.1*	-0.9
c1ccc(SSc2ccccc2)cc1	-0.2	-1.2	0.8	-0.2	-3.1	-2.7
O=C(Nc1ccccc1F)c1ccc(CN2CCc3ccccc3C2)cc1	nt	-5.6	5.6	-22.5	132.5*	-1.3
CNC(=O)Cn1nc(C)c(S(=O)(=O)N2CCOCC2)c1C	-0.9	-8.0	-5.9	-0.7	49.9*	2.9
O=C(CCN1CCN(c2ccccc2)CC1)NNC(=S)Nc1ccccc1Cl	-0.7	-11.8	-2.8	1.4	41.2*	1.0
CCc1nnc(NC(=O)CSc2nnc(C)c(=O)n2N)s1	-0.3	7.1	1.2	-0.8	-1.4	2.7
Cc1ccsc1CN1CCC(C(=O)NCc2ccccc2Cl)CC1	-1.7	-0.7	4.5	-0.4	59.3*	0.9
CC1(C)CC2(CCO1)C(Nc1ccccc1)=NC(=S)N2c1ccccc1 (centres undefined)	nt	-1.3	-4.6	nt	nt	nt
O=C(Nc1cccc2ncccc12)c1ccc(F)cc1	-3.6	-5.3	-2.2	0.0	-1.4	0.0
